A short description of data set [1]: Octanol-phosphate buffered saline distribution coefficient, log D of the compound at pH 7.4. The class given is physicochemical. The method, boiled down:
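PBS pH 7.4 and 1-octanol were mutually pre-saturated for over 12 h. Compound (200 µM) was dissolved in one phase, an equal volume of the other phase was added, and the mixture was shaken 30 min at room temperature. Both phases were assayed by HPLC or LC/MS. Log D7.4 was calculated as log of the octanol/PBS peak area ratio.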

Data set [2] is described as follows: Permeability of the compound at pH 7.4 by PAMPA method. The class given is ADME. Conditions: read-out: permeability. The method, boiled down: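 PAMPA was run with the donor filter coated with a phospholipid solution and the acceptor plate filled with acceptor buffer pH 7.4. Plates were incubated 4 h at 25 °C. Compound in both plates was quantified spectrometrically, and effective permeability Pe7.4 was calculated.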
Background: PAMPA measures passive passage across an artificial lipid membrane.

Data set [3] in a line: Apparent permeability across MDCK cells at 10 uM after 1 hr by LC/MS/MS analysis. The class given is ADME, cell-based, Canis lupus familiaris. Conditions: dog. The method, boiled down: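 MDCK cells were grown 6 days on transwells to form monolayers. Compound (10 µM in transport buffer, pH 6.0) was added apically. The basolateral side held buffer at pH 7.4 with 4% BSA, and metoprolol served as positive control. After 1 h at 37 °C, basolateral concentration was measured by LC/MS/MS. Papp was calculated from flux over 3600 s across a 0.33 cm² filter.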

Data set [4] in a line: Plasma concentration in BALB/c mouse at 30 mg/kg, po after 90 mins. The class given is ADME, organism-based. On the set-up: dose 30 mg/kg, route oral.
Data set [5] is described as follows: Tmax in BALB/c mouse at 30 mg/kg, po. In kind it is ADME, organism-based. More on the design: dose 30 mg/kg, route oral. Conditions: in vivo. The method, boiled down:
(§1)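 Fed female BALB/c mice (7 weeks old, n = 3) received a single oral dose of 30 mg/kg suspended in 0.5% (w/v) methyl cellulose. Blood was drawn at 0.5, 1, 2, 4, 8 and 24 h, and plasma was stored at −20 °C. Drug was quantified by LC/MS/MS, and parameters were derived by non-compartmental analysis.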

Data set [6] can be described thus: Cmax in BALB/c mouse at 30 mg/kg, po. In kind it is ADME, organism-based. More on the design: dose 30 mg/kg, route oral. Conditions: in vivo. The method, boiled down: as §1
The nature of data set [7]: Mean residence time in Wister-Lewis rat at 30 mg/kg, po. The class given is ADME, organism-based. On the set-up: dose 30 mg/kg, route oral. Conditions: in vivo. The method, boiled down: (§2)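 Fed female Wistar–Lewis rats (7–8 weeks old, n = 3) were given 30 mg/kg orally as a suspension in 0.5% (w/v) methyl cellulose. Blood samples (0.3 ml) were taken at 0.5, 1, 2, 4, 8 and 24 h. Plasma levels were measured by LC/MS/MS and analysed non-compartmentally.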

Data set [8] can be described thus: Tmax in Wister-Lewis rat at 30 mg/kg, po. The class given is ADME, organism-based. On the set-up: dose 30 mg/kg, route oral. Conditions: in vivo. The method in brief:
as §2

Data set [9] is described as follows: AUC (0 to 24 hrs) in Wister-Lewis rat at 30 mg/kg, po. The class given is ADME, organism-based. More on the design: time < 24 hr, dose 30 mg/kg, route oral. Conditions: plasma. The method in brief:
as §2

Data set [10] in a line: AUC (0 to 24 hrs) in BALB/c mouse at 30 mg/kg, po. On the set-up: time < 24 hr, dose 30 mg/kg, route oral. Conditions: plasma. The class given is ADME, organism-based. The method in brief:
as §1

The nature of data set [11]: Oral steady-state volume of distribution in Wister-Lewis rat at 30 mg/kg, po. In kind it is ADME, organism-based. On the set-up: dose 30 mg/kg, route oral. Conditions: in vivo, read-out: Vss/F. The method, boiled down: as §2
Data set [12] can be described thus: Cmax in Wister-Lewis rat at 30 mg/kg, po. The class given is ADME, organism-based. More on the design: dose 30 mg/kg, route oral. Conditions: in vivo. The method, boiled down:
as §2

The nature of data set [13]: Mean residence time in BALB/c mouse at 30 mg/kg, po. Conditions: in vivo. More on the design: dose 30 mg/kg, route oral. In kind it is ADME, organism-based. The method in brief: as §1
Data set [14] in a line: Oral steady-state volume of distribution in BALB/c mouse at 30 mg/kg, po. On the set-up: dose 30 mg/kg, route oral. In kind it is ADME, organism-based. Conditions: in vivo, read-out: Vss/F. The method in brief:
as §1

As usually defined, the logD is the decadic logarithm of the distribution of all forms, ionised or not, between an organic phase and buffer at a given pH. `O=C(NC[C@@H]1CCCN1)c1ccc(-c2cnc3ccc(NCC4CC4)nn23)cc1`: the logD in data set [1] stood at 1.8. Moreover, the Papp in data set [2] was 0.84 ×10⁻⁶ cm/s.
Turning to `CN(C)CCNC(=O)c1ccc(-c2cnc3ccc(NCC4CC4)nn23)cc1`, in [3], the Papp at 1 h, 10 µM was 2.1 ×10⁻⁶ cm/s. In data set [1], the logD worked out at 2.5.
In the case of `CCCN(C[C@@H]1C[C@@H](F)CN1)C(=O)c1ccc(-c2cnc3ccc(NCC4CC4)nn23)cc1`, the logD in [1] was 3.4.
The same measure, in the same setting: then `O=C(c1ccc(-c2cnc3ccc(NCC4CC4)nn23)cc1)N(Cc1ccc(Cl)cc1)C[C@@H]1C[C@@H](F)CN1`, with 5.
`O=C(NCCN1CCCC1)c1ccc(-c2cnc3ccc(NCC4CC4)nn23)cc1` registered a concentration at […] in [4] of 440 ng/mL. The Papp at 1 h, 10 µM in [3] stood at 2.3 ×10⁻⁶ cm/s. In data set [1], this compound showed a logD of 2.6. In [2], the Papp was over 50 ×10⁻⁶ cm/s.
For `CN(C)CCNC(=O)c1ccc(-c2cnc3ccc(NCC4CC4)nn23)cc1F`, in that order: 110 ng/mL, 6.2 ×10⁻⁶ cm/s, 2.7 and over 50 ×10⁻⁶ cm/s.
Take `O=C(NCCN1CCCC1)c1ccc(-c2cnc3ccc(NCC4CC4)nn23)cc1F`: the concentration at […] in data set [4] came out at 290 ng/mL. Also, in [3], the Papp at 1 h, 10 µM worked out at 5.6 ×10⁻⁶ cm/s. This compound also showed a logD in [1] of 2.8. The Papp in data set [2] was over 50 ×10⁻⁶ cm/s.
`O=C(NC[C@@H]1CCCN1)c1ccc(-c2cnc3ccc(NCC4CC4)nn23)cc1F` showed a concentration at […] in data set [4] of 140 ng/mL. The logD in data set [1] amounted to 1.8. Moreover, the Papp in data set [2] stood at 19 ×10⁻⁶ cm/s.
In general, Tmax refers to the time at which the peak concentration occurs. A word on the Cmax: it is the peak of the concentration-time curve. The MRT is a mean duration of stay, worked out from the concentration-time curve. As usually defined, the AUC(0-t) is exposure summed from dosing to a finite time, without extrapolation to infinity. Take `O=C(NC[C@@H]1C[C@@H](F)CN1)c1ccc(-c2cnc3ccc(NCC4CC4)nn23)cc1F`: the Tmax in data set [5] was found to be 1 h; in data set [8], 4 h. Further, the concentration at […] in data set [4] stood at 380 ng/mL. The Cmax in data set [6] came to 260 ng/mL; in [12], 4100 ng/mL. Moreover, the MRT was found to be 4.9 h in data set [7] and 2.3 h in [13]. In addition, the AUC(0-t) at 24 h is 23100 ng·h/mL in data set [9] and 888 ng·h/mL in data set [10]. The Vd/F in [11] stood at 6.5 L/kg; in [14] it was 78 L/kg. The Papp at 1 h, 10 µM in data set [3] came to 4.2 ×10⁻⁶ cm/s. For the same compound, the logD in [1] is 3.1. Also, in data set [2], the Papp is over 50 ×10⁻⁶ cm/s.
Compound `O=C(NC[C@@H]1CCCN1)c1ccc(-c2cnc3ccc(NCC4CC4)nn23)cc1Cl` registered a logD in data set [1] of 2.2. In addition, the Papp in data set [2] was found to be 14 ×10⁻⁶ cm/s.
On the same counts, the results for `CN(C)CCNC(=O)c1ccc(-c2cnc3ccc(NCC4CC4)nn23)nc1` are 2 and 14 ×10⁻⁶ cm/s.
On the same counts, the results for `O=C(NCCN1CCCC1)c1ccc(-c2cnc3ccc(NCC4CC4)nn23)nc1` are 2 and 11 ×10⁻⁶ cm/s.
`CCCNc1ccc2ncc(-c3ccc(C(=O)NC[C@@H]4C[C@@H](F)CN4)c(F)c3)n2n1` came in with a concentration at […] in data set [4] of 540 ng/mL. Further, the logD in data set [1] came out at 3.1. In [2], the Papp is over 50 ×10⁻⁶ cm/s.
For `CCCCNc1ccc2ncc(-c3ccc(C(=O)NC[C@@H]4C[C@@H](F)CN4)c(F)c3)n2n1`, in that order: 600 ng/mL, 3.5 and over 50 ×10⁻⁶ cm/s.
In the case of `CCCCCNc1ccc2ncc(-c3ccc(C(=O)NC[C@@H]4C[C@@H](F)CN4)c(F)c3)n2n1`, the concentration at […] in [4] amounted to 93 ng/mL. Further, in data set [1], the log distribution coefficient (logD) was determined as 4. Moreover, in data set [2], the Papp was over 50 ×10⁻⁶ cm/s.
With `O=C(NC[C@@H]1C[C@@H](F)CN1)c1ccc(-c2cnc3ccc(NC4CCC4)nn23)cc1F`, the results for the Tmax in [5] and in data set [8] were 1 h and 2.8 h, respectively. The compound further yielded a concentration at […] in data set [4] of 1400 ng/mL. Besides, the maximum concentration (Cmax) in [6] is 750 ng/mL; in data set [12] it was 16000 ng/mL. Moreover, the MRT came out at 5.1 h in [7] and 2 h in [13]. For the same compound, the AUC(0-t) at 24 h in [9] worked out at 95300 ng·h/mL; in data set [10] it was 1860 ng·h/mL. For the same compound, the Vd/F in data set [11] was 1.7 L/kg; in [14] it was 32 L/kg. In addition, the Papp at 1 h, 10 µM in data set [3] was determined as 7 ×10⁻⁶ cm/s. Moreover, the logD in [1] is 3.3. For the same compound, the Papp in [2] was over 50 ×10⁻⁶ cm/s.
Regarding `O=C(NC[C@@H]1C[C@@H](F)CN1)c1ccc(-c2cnc3ccc(NC4CCCC4)nn23)cc1F`, the concentration at […] in data set [4] was found to be 660 ng/mL. Besides, the logD in [1] was found to be 3.6. The Papp in data set [2] is over 50 ×10⁻⁶ cm/s.
`CSCCNc1ccc2ncc(-c3ccc(C(=O)NC[C@@H]4C[C@@H](F)CN4)c(F)c3)n2n1` showed a pH-dependent lipophilicity (logD) in data set [1] of 2.8. Further, in data set [2], the Papp is over 50 ×10⁻⁶ cm/s.
The compound `CSCCCNc1ccc2ncc(-c3ccc(C(=O)NC[C@@H]4C[C@@H](F)CN4)c(F)c3)n2n1` yielded a concentration at […] in data set [4] of 150 ng/mL. For the same compound, in [1], the pH-dependent lipophilicity (logD) was 3. Further, the Papp in data set [2] is 40 ×10⁻⁶ cm/s.
For `O=C(NC[C@@H]1C[C@@H](F)CN1)c1ccc(-c2cnc3ccc(NCCCF)nn23)cc1F`, in that order: 480 ng/mL, 2.5 and 33 ×10⁻⁶ cm/s.
For `O=C(NC[C@@H]1C[C@@H](F)CN1)c1ccc(-c2cnc3ccc(NCCCCF)nn23)cc1F`, in that order: 420 ng/mL, 2.8 and over 50 ×10⁻⁶ cm/s.
On to `O=C(NC[C@@H]1C[C@@H](F)CN1)c1ccc(-c2cnc3ccc(NCCCCCF)nn23)cc1F`, for which the concentration at […] in [4] was found to be 110 ng/mL. Also, in [1], the logD worked out at 3.3. The Papp in data set [2] was 37 ×10⁻⁶ cm/s.

(Values after ChEMBL document CHEMBL1806352, “Discovery of imidazo[1,2-b]pyridazines as IKKβ inhibitors. Part 3: exploration of effective compounds in arthritis models” (Bioorg Med Chem Lett, 2011).)
